Experimental data pooled from the literature.
PRKCE: Protein kinase C epsilon type (PRKCE, Homo sapiens, UniProt Q02156)
F10: Coagulation factor X (F10, Homo sapiens, UniProt P00742)
MMP2: 72 kDa type IV collagenase (MMP2, Homo sapiens, UniProt P08253)

`Cn1cc(-c2cc(F)cc(N3CCn4c(cc5c4CCCC5)C3=O)c2CO)cc(Nc2ccc(N3CCN(C4COC4)CC3)cn2)c1=O` gave an inhibition of 4% (G protein-coupled receptor kinase 6 (GRK6, Homo sapiens, UniProt P43250); enzyme activity, inhibitor; 0.1 µM).
For `C#Cc1n[nH]c2c(-c3cn(C(C)c4ccccn4)c(=O)[nH]c3=O)cc(F)cc12` (stereo not drawn), the inhibition was 3.8% (PRKCE; enzyme activity, inhibitor; 1 µM).
For `Cn1cc(-c2cccc(N3CCc4c(sc5c4CC(C)(C)C5)C3=O)c2CO)cc(Nc2ccncn2)c1=O`, the inhibition was -5% (G protein-coupled receptor kinase 5 (GRK5, Homo sapiens, UniProt P34947); enzyme activity, inhibitor; 1 µM).
`C#Cc1n[nH]c2c(-c3cn([C@@H](C)c4ccccc4)c(=O)[nH]c3=O)cc(F)cc12` gave an inhibition of 7.2% (PRKCE; enzyme activity, inhibitor; 0.1 µM).
`CC(C)C[C@H](NC(=O)[C@H](Cc1ccccc1)NC(=O)c1cnccn1)B(O)O` has an inhibition of 48.8% (F10; enzyme activity, inhibitor; 33 µM).
`COc1cc(Nc2ncc(F)c(Nc3ccc4c(n3)NC(=O)C(C)(C)O4)n2)cc(OC)c1OC` gave an inhibition of 100% (Epithelial discoidin domain-containing receptor 1 (DDR1, Homo sapiens, UniProt Q08345); binding, competition with immobilised ligand; 10 µM).
`N=C(N)c1ccc2cc(OC(=O)c3ccc(N=C(N)N)cc3)ccc2c1` has an inhibition of 0% (MMP2; enzyme activity, inhibitor; 10 µM).
For `Nc1c(S(=O)(=O)O)cc(Nc2ccc(Nc3nc(Cl)nc(Nc4cccc(S(=O)(=O)O)c4)n3)c(S(=O)(=O)O)c2)c2c1C(=O)c1ccccc1C2=O`, the inhibition was 93% (Histone-lysine N-methyltransferase SETD7 (SETD7, Homo sapiens, UniProt Q8WTS6); cell-free assay; 10 µM).
`O=C(Nc1cccnn1)N1CCN([C@@H]2CCOc3cc(C(F)(F)F)ccc32)CC1` has an inhibition of 20% (MMP2; cell-free assay; 20 µM).
For `CN(C)C(=O)COC(=O)Cc1ccc(OC(=O)c2ccc(NC(=N)N)cc2)cc1`, the inhibition was 7% (Ubiquitin carboxyl-terminal hydrolase isozyme L1 (UCHL1, Homo sapiens, UniProt P09936); enzyme activity, inhibitor; 10 µM).
For `c1ccc(C(NCCNC(c2ccccc2)c2ccccc2)c2ccccc2)cc1`, the inhibition was -9% (F10; enzyme activity, inhibitor; 10 µM).
`COc1ccc(S(=O)(=O)N(CC(=O)NO)CC(C)C)cc1` gave an inhibition of 24% (MMP2; enzyme activity, inhibitor; 10 nM).
With `Cc1ncc(C)n2nc(/C=C/c3nc(N4CCCC4)cc(N4CCOCC4)n3)nc12` the inhibition was 3% (MMP2; enzyme activity, inhibitor; 10 µM).
The inhibition of `CCOC(=O)c1ccc(OC(=O)CCCCCNC(=N)N)cc1` is reported as 26% (MMP2; enzyme activity, inhibitor; 10 µM).
`CCN(CC)CCCC[C@H](NC(=O)[C@H](CC(C)C)NC(=O)[C@H](C)NC(=O)[C@H](Cc1ccccc1)NC(=O)c1ccc(C(C)(C)C)cc1)C(=O)N[C@@H](CO)C(=O)OC` has an inhibition of -21% (Galanin receptor type 2 (GALR2, Homo sapiens, UniProt O43603); ligand displacement, radioligand; 10 µM).
